Data from ChEMBL document CHEMBL5257020, “Discovery of a 9-mer Cationic Peptide (LTX-315) as a Potential First in Class Oncolytic Peptide” (J Med Chem, 2016).
Where a SMILES comes first, the peptide text is derived from it. [ ]: non-standard residue; d: D form. Bip = N[C@@H](Cc1ccc(-c2ccccc2)cc1)C(=O)O

Columns and labels:
[1] = Cytotoxicity against human HUVEC-C cells assessed as inhibition of cell proliferation incubated for 4 hrs by MTS assay; assay type: toxicity, cell-based
Method in brief: (§1)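 Cells grown in RPMI-1640 with 2 mM L-glutamine and 10% FBS, plated, then held 24 h at 37 °C. Adherent lines washed once in FBS-free medium. Cells exposed 4 h at 37 °C, 5% CO2 in FBS-free medium to 10 concentrations (1/4 steps, 400 μM top). 1% Triton X-100 served as positive control. MTS/PMS added for 2 h, then OD 490 nm read. IC50 from semilog curves; three independent experiments, quadruplicate wells.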

[2] = tested on: HCT-15; assay: Cytotoxicity against human HCT-15 cells assessed as inhibition of cell proliferation incubated for 4 hrs by MTS assay; assay type: functional, cell-based; conditions: HCT-15, 4 h; method in brief: as §1
[3] = tested on: MCF7; assay: Cytotoxicity against human MCF7 cells transfected with MDR1 assessed as inhibition of cell proliferation incubated for 4 hrs by MTS assay; assay type: functional, cell-based; conditions: MCF7, 4 h; method in brief: as §1
[4] = tested on: KARPAS-299; assay: Cytotoxicity against human KARPAS-299 cells assessed as inhibition of cell proliferation incubated for 4 hrs by MTS assay; assay type: functional, cell-based; conditions: KARPAS-299, 4 h; method in brief: as §1
[5] = tested on: Calu-6; assay: Cytotoxicity against human Calu-6 cells assessed as inhibition of cell proliferation incubated for 4 hrs by MTS assay; assay type: functional, cell-based; conditions: Calu-6, 4 h; method in brief: as §1
[6] = tested on: HCT-116; assay: Cytotoxicity against human HCT-116 cells assessed as inhibition of cell proliferation incubated for 4 hrs by MTS assay; assay type: functional, cell-based; conditions: HCT-116, 4 h; method in brief: as §1
[7] = Cytotoxicity against human MRC5 cells assessed as inhibition of cell proliferation incubated for 4 hrs by MTT assay; assay type: toxicity, cell-based
Method in brief: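 MRC-5 human embryonic lung fibroblasts cultured in MEM with 2 mM L-glutamine and 10% FBS, without antibiotics, at 37 °C in humidified 5% CO2. Cultures were tested for mycoplasma. IC50 from three or more independent measurements, given as mean ± SD.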

[8] = tested on: IGROV-1; assay: Cytotoxicity against human IGROV-1 cells assessed as inhibition of cell proliferation incubated for 4 hrs by MTS assay; assay type: functional, cell-based; conditions: IGROV-1, 4 h; method in brief: as §1
[9] = tested on: SK-HEP1; assay: Cytotoxicity against human SK-HEP1 cells assessed as inhibition of cell proliferation incubated for 4 hrs by MTS assay; assay type: functional, cell-based; conditions: SK-HEP1, 4 h; method in brief: as §1
[10] = tested on: MCF7; assay: Cytotoxicity against human MCF7 cells assessed as inhibition of cell proliferation incubated for 4 hrs by MTS assay; assay type: functional, cell-based; conditions: MCF7, 4 h; method in brief: as §1
[11] = tested on: T47D; assay: Cytotoxicity against human T47D cells assessed as inhibition of cell proliferation incubated for 4 hrs by MTS assay; assay type: functional, cell-based; method in brief: as §1
[12] = tested on: SK-MEL-2; assay: Cytotoxicity against human SK-MEL-2 cells assessed as inhibition of cell proliferation incubated for 4 hrs by MTS assay; assay type: functional, cell-based; conditions: SK-MEL-2, 4 h; method in brief: as §1
[13] = tested on: MDA-MB-231; assay: Cytotoxicity against human MDA-MB-231 cells assessed as inhibition of cell proliferation incubated for 4 hrs by MTS assay; assay type: functional, cell-based; conditions: MDA-MB-231, 4 h; method in brief: as §1
[14] = tested on: SK-OV-3; assay: Cytotoxicity against human SK-OV-3 cells assessed as inhibition of cell proliferation incubated for 4 hrs by MTS assay; assay type: functional, cell-based; conditions: SK-OV-3, 4 h; method in brief: as §1
[15] = tested on: SK-N-AS; assay: Cytotoxicity against human SK-N-AS cells assessed as inhibition of cell proliferation incubated for 4 hrs by MTS assay; assay type: functional, cell-based; method in brief: as §1
[16] = tested on: OVCAR-3; assay: Cytotoxicity against human OVCAR-3 cells assessed as inhibition of cell proliferation incubated for 4 hrs by MTS assay; assay type: functional, cell-based; conditions: OVCAR-3, 4 h; method in brief: as §1
[17] = tested on: Daudi; assay: Cytotoxicity against human Daudi cells assessed as inhibition of cell proliferation incubated for 4 hrs by MTS assay; assay type: functional, cell-based; method in brief: as §1
[18] = tested on: A549; assay: Cytotoxicity against human A549 cells assessed as inhibition of cell proliferation incubated for 4 hrs by MTS assay; assay type: functional, cell-based; conditions: A549, 4 h; method in brief: as §1
[19] = tested on: DU-145; assay: Cytotoxicity against human DU-145 cells assessed as inhibition of cell proliferation incubated for 4 hrs by MTS assay; assay type: functional, cell-based; conditions: DU-145, 4 h; method in brief: as §1
[20] = tested on: MDA-MB-435S; assay: Cytotoxicity against human MDA-MB-435S cells assessed as inhibition of cell proliferation incubated for 4 hrs by MTS assay; assay type: functional, cell-based; method in brief: as §1
[21] = tested on: Malme-3M; assay: Cytotoxicity against human Malme-3M cells assessed as inhibition of cell proliferation incubated for 4 hrs by MTS assay; assay type: functional, cell-based; method in brief: as §1
[22] = tested on: BXPC-3; assay: Cytotoxicity against human BXPC-3 cells assessed as inhibition of cell proliferation incubated for 4 hrs by MTS assay; assay type: functional, cell-based; conditions: BXPC-3, 4 h; method in brief: as §1
[23] = Cytotoxicity against human MINO cells assessed as inhibition of cell proliferation incubated for 4 hrs by MTS assay; assay type: functional, cell-based; method in brief: as §1
[24] = tested on: A20; assay: Cytotoxicity against mouse A20 lymphoma cells assessed as inhibition of cell proliferation incubated for 4 hrs by MTT assay; assay type: functional, cell-based; conditions: A20, 4 h
Method in brief: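 Murine A20 cells cultured in RPMI-1640 with 2 mM L-glutamine, 1.5 g/L sodium bicarbonate, 4.5 g/L glucose, 10 mM HEPES, 1.0 mM sodium pyruvate, 0.05 mM 2-mercaptoethanol and 10% FBS, without antibiotics, at 37 °C, 5% CO2. IC50 from three or more independent measurements, given as mean ± SD.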

[25] = Cytotoxicity against human Hs 445 cells assessed as inhibition of cell proliferation incubated for 4 hrs by MTS assay; assay type: functional, cell-based; conditions: Hs 445, 4 h; method in brief: as §1
[26] = tested on: U-937; assay: Cytotoxicity against human U-937 cells assessed as inhibition of cell proliferation incubated for 4 hrs by MTS assay; assay type: functional, cell-based; conditions: U-937, 4 h; method in brief: as §1
[27] = tested on: Toledo; assay: Cytotoxicity against human Toledo cells assessed as inhibition of cell proliferation incubated for 4 hrs by MTS assay; assay type: functional, cell-based; method in brief: as §1
[28] = tested on: HL-60; assay: Cytotoxicity against human HL-60 cells assessed as inhibition of cell proliferation incubated for 4 hrs by MTS assay; assay type: functional, cell-based; conditions: HL-60, 4 h; method in brief: as §1
[29] = tested on: SU-DHL-1; assay: Cytotoxicity against human SU-DHL-1 cells assessed as inhibition of cell proliferation incubated for 4 hrs by MTS assay; assay type: functional, cell-based; conditions: SU-DHL-1, 4 h; method in brief: as §1
[30] = Cytotoxicity against human MRC5 cells assessed as inhibition of cell proliferation incubated for 4 hrs by MTS assay; assay type: toxicity, cell-based; method in brief: as §1
[31] = tested on: HepG2; assay: Cytotoxicity against human HepG2 cells assessed as inhibition of cell proliferation incubated for 4 hrs by MTS assay; assay type: functional, cell-based; conditions: HepG2, 4 h; method in brief: as §1
[32] = tested on: RPMI-8226; assay: Cytotoxicity against human RPMI-8226 cells assessed as inhibition of cell proliferation incubated for 4 hrs by MTS assay; assay type: functional, cell-based; conditions: RPMI-8226, 4 h; method in brief: as §1
[33] = tested on: CCRF-CEM; assay: Cytotoxicity against human CCRF-CEM cells assessed as inhibition of cell proliferation incubated for 4 hrs by MTS assay; assay type: functional, cell-based; method in brief: as §1
[34] = Cytotoxicity against human U-87 MG cells assessed as inhibition of cell proliferation incubated for 4 hrs by MTS assay; assay type: functional, cell-based, U-87MG ATCC; method in brief: as §1
[35] = tested on: Raji; assay: Cytotoxicity against human Raji cells assessed as inhibition of cell proliferation incubated for 4 hrs by MTS assay; assay type: functional, cell-based; method in brief: as §1
[36] = tested on: COLO 205; assay: Cytotoxicity against human COLO 205 cells assessed as inhibition of cell proliferation incubated for 4 hrs by MTS assay; assay type: functional, cell-based; conditions: COLO 205, 4 h; method in brief: as §1
[37] = tested on: HL60/ADR; assay: Cytotoxicity against human HL60/ADR cells assessed as inhibition of cell proliferation incubated for 4 hrs by MTS assay; assay type: functional, cell-based; method in brief: as §1
[38] = tested on: PANC-1; assay: Cytotoxicity against human PANC-1 cells assessed as inhibition of cell proliferation incubated for 4 hrs by MTS assay; assay type: functional, cell-based; conditions: PANC-1, 4 h; method in brief: as §1

NCCCC[C@H](NC(=O)[C@H](Cc1c[nH]c2ccccc12)NC(=O)[C@H](Cc1c[nH]c2ccccc12)NC(=O)[C@H](CCCCN)NC(=O)[C@H](CCCCN)NC(=O)[C@H](Cc1c[nH]c2ccccc12)NC(=O)[C@H](Cc1ccc(-c2ccccc2)cc1)NC(=O)[C@H](CCCCN)NC(=O)[C@@H](N)CCCCN)C(N)=O (H-KK[Bip]WKKWWK-NH2)
IC50 at 4 h [1]: 33 µM | IC50 [2]: 10 µM | IC50 [3]: 4.9 µM | IC50 [4]: 8.7 µM | IC50 [5]: 4.9 µM | IC50 [6]: 8.6 µM | IC50 at 4 h [7]: 87 µM | IC50 [8]: 14.3 µM | IC50 [9]: 7.9 µM | IC50 [10]: 4.6 µM | IC50 [11]: 2.4 µM | IC50 [12]: 11 µM | IC50 [13]: 9.3 µM | IC50 [14]: 12.6 µM | IC50 [15]: 6 µM | IC50 [16]: 14.1 µM | IC50 [17]: 7.9 µM | IC50 [18]: 7.8 µM | IC50 [19]: 8.2 µM | IC50 [20]: 9.8 µM | IC50 [21]: 7.1 µM | IC50 [22]: 8.2 µM | IC50 [23]: 5.9 µM | IC50 [24]: 8.3 µM | IC50 [25]: 2.5 µM | IC50 [26]: 2.7 µM | IC50 [27]: 5.4 µM | IC50 [28]: 6.1 µM | IC50 [29]: 5.6 µM | IC50 at 4 h [30]: 27.9 µM | IC50 [31]: 8.7 µM | IC50 [32]: 4.1 µM | IC50 [33]: 5.3 µM | IC50 [34]: 16.9 µM | IC50 [35]: 8.7 µM | IC50 [36]: 5.7 µM | IC50 [37]: 4.9 µM | IC50 [38]: 9.5 µM
